Source: ChEMBL document CHEMBL4706681, “New 2-Pyrazoline and Hydrazone Derivatives as Potent and Selective Monoamine Oxidase A Inhibitors” (J Med Chem, 2021)

system: not listed separately; experiment: Cytotoxicity against human HepG2 cells assessed as cell viability at 15 uM incubated for 2 hrs by MTT assay relative to control; assay type: cell-based; settings: read-out: Activity
Method in brief: (§1)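 HepG2 human hepatoma cells; viability read by MTT assay, with 0.1% DMSO as vehicle control. Viability given as % of control, mean ± SEM (n = 3); p < 0.05 taken as significant.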

Which viability at 2 h, 15 µM does the source give for `COc1ccccc1/C=C/C(=N\NC(=O)Cn1c(=O)oc2ccc(Cl)cc21)c1ccccc1` here?
The viability at 2 h, 15 µM was 89%.

With `COc1ccccc1C(/C=C/c1ccccc1Cl)=N/NC(=O)Cn1c(=O)oc2ccc(Cl)cc21` as the molecule, how does the viability at 2 h, 15 µM read?
Its viability at 2 h, 15 µM is 90.6%.

For `NCCNC(=O)c1ccc(Cl)cn1` [LAZABEMIDE], which viability at 2 h, 15 µM is on record?
Its viability at 2 h, 15 µM is 89.7%.

system: not listed separately; experiment: Selectivity index, ratio of Ki for inhibition of recombinant human MAO-A to Ki for inhibition of recombinant human MAO-B using p-tyramine as substrate; settings: not given

With `COc1cccc(C2=NN(C(=O)Cn3c(=O)oc4ccc(C)cc43)C(c3ccccc3Cl)C2)c1` (stereo not drawn) as the molecule, how does the Ratio Ki read?
The Ratio Ki was 4.52 10^-4No_unit.

For `COc1ccc(C2=NN(C(=O)Cn3c(=O)oc4ccc(Cl)cc43)C(c3cccc(OC)c3OC)C2)cc1` (stereo not drawn), which Ratio Ki is on record?
Its Ratio Ki is 1.94 10^-4No_unit.

Which Ratio Ki does the source give for `COc1ccccc1C(/C=C/c1ccccc1)=N/NC(=O)Cn1c(=O)oc2ccc(C)cc21` here?
The Ratio Ki was 2.22 10^-4No_unit.

With `Cc1ccc(C2CC(c3ccccc3)=NN2C(=O)Cn2c(=O)oc3ccc(C)cc32)cc1` (stereo not drawn) as the molecule, how does the Ratio Ki read?
The Ratio Ki was 0.002.

For `COc1ccc(C2CC(c3ccccc3)=NN2C(=O)Cn2c(=O)oc3ccc(C)cc32)cc1OC` (stereo not drawn), which Ratio Ki is on record?
Its Ratio Ki is 0.004.

Which Ratio Ki does the source give for `COc1ccccc1/C=C/C(=N\NC(=O)Cn1c(=O)oc2ccc(Cl)cc21)c1ccccc1` here?
Its Ratio Ki is 7.27 10^-5No_unit.

For `COc1cccc(C2CC(c3ccccc3)=NN2C(=O)Cn2c(=O)oc3ccc(Cl)cc32)c1` (stereo not drawn), which Ratio Ki is on record?
The Ratio Ki was 0.985.

With `COc1ccccc1C(/C=C/c1ccccc1Cl)=N/NC(=O)Cn1c(=O)oc2ccc(Cl)cc21` as the molecule, how does the Ratio Ki read?
The Ratio Ki was 1.08 10^-4No_unit.

target: T1, Amine oxidase [flavin-containing] B (Homo sapiens, UniProt P27338); experiment: Reversible inhibition of human MAO-B assessed as residual enzyme activity at 4 fold IC50 incubated for 15 mins and measured before dialysis relative to control; settings: not given
T1 sequence (P27338 whole entry): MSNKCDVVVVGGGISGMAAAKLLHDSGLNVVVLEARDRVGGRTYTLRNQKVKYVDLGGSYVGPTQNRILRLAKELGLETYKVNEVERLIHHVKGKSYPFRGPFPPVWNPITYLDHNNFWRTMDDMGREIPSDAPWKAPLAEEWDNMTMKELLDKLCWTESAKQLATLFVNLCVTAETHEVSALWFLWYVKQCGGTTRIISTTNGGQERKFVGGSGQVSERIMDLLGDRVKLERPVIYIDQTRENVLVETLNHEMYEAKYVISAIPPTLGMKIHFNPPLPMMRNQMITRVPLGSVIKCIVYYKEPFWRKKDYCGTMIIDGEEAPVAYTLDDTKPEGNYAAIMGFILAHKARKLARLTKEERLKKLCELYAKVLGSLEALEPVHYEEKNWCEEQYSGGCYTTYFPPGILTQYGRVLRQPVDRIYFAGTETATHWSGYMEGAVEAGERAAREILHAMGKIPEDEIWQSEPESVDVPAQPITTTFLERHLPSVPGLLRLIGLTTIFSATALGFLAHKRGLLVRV
Method in brief: (§2)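 Dialysed (MWCO 12 000) at 4 °C for 24 h against 100 mM potassium phosphate pH 7.4, 5% sucrose, buffer changed twice. Dialysed and undialysed mixtures assayed together; residual activity from triplicates.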

Which Activity does the source give for `COc1ccccc1/C=C/C(=N\NC(=O)Cn1c(=O)oc2ccc(Cl)cc21)c1ccccc1` here?
The Activity was 77.29%.

Which Activity does the source give for `COc1ccccc1C(/C=C/c1ccccc1Cl)=N/NC(=O)Cn1c(=O)oc2ccc(Cl)cc21` here?
Its Activity is 77.22%.

With `NCCNC(=O)c1ccc(Cl)cn1` [LAZABEMIDE] as the molecule, how does the Activity read?
Its Activity is 89%.

target: T2, Amine oxidase [flavin-containing] A (Homo sapiens, UniProt P21397); experiment: Reversible inhibition of human MAO-A assessed as residual enzyme activity at 4 fold IC50 incubated for 15 mins and measured 24 hrs post dialysis by dialysis method relative to control; settings: 24.25 h, time 1455 min; method in brief: as §2
T2 sequence (P21397 whole entry): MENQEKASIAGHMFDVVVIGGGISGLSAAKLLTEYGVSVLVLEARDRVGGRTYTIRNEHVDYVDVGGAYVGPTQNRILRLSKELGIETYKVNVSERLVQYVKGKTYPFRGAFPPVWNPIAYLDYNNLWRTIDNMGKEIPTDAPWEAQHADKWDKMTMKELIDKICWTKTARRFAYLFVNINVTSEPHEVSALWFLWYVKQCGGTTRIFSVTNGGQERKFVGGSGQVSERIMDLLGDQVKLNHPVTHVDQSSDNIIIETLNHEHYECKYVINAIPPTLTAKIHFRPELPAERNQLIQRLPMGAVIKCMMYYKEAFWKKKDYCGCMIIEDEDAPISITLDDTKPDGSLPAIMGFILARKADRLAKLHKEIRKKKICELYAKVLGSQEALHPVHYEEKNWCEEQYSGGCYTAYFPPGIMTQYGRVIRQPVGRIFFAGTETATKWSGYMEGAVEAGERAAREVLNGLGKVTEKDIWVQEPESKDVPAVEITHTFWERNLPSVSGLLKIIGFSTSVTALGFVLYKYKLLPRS

With `COc1ccccc1/C=C/C(=N\NC(=O)Cn1c(=O)oc2ccc(Cl)cc21)c1ccccc1` as the molecule, how does the Activity read?
Its Activity is 92.24%.

For `COc1ccccc1C(/C=C/c1ccccc1Cl)=N/NC(=O)Cn1c(=O)oc2ccc(Cl)cc21`, which Activity is on record?
Its Activity is 93.26%.

With `NCCNC(=O)c1ccc(Cl)cn1` [LAZABEMIDE] as the molecule, how does the Activity read?
Its Activity is 97%.

target: T2, Amine oxidase [flavin-containing] A; experiment: Inhibition of recombinant human MAO-A expressed in baculovirus infected BTI insect cells using p-tyramine as substrate incubated for 30 mins by Amplex red reagent based fluorescence analysis; settings: not given

For `COc1cccc(C2=NN(C(=O)Cn3c(=O)oc4ccc(C)cc43)C(c3ccccc3Cl)C2)c1` (stereo not drawn), which Ki is on record?
The Ki was 0.011 µM.

With `COc1ccc(C2=NN(C(=O)Cn3c(=O)oc4ccc(Cl)cc43)C(c3cccc(OC)c3OC)C2)cc1` (stereo not drawn) as the molecule, how does the Ki read?
The Ki was 1.55 µM.

With `COc1ccccc1C(/C=C/c1ccccc1)=N/NC(=O)Cn1c(=O)oc2ccc(C)cc21` as the molecule, how does the Ki read?
Its Ki is 0.012 µM.

With `Cc1ccc(C2CC(c3ccccc3)=NN2C(=O)Cn2c(=O)oc3ccc(C)cc32)cc1` (stereo not drawn) as the molecule, how does the Ki read?
Its Ki is 0.008 µM.

Which Ki does the source give for `COc1ccc(C2CC(c3ccccc3)=NN2C(=O)Cn2c(=O)oc3ccc(C)cc32)cc1OC` (stereo not drawn) here?
Its Ki is 0.17 µM.

With `COc1ccccc1/C=C/C(=N\NC(=O)Cn1c(=O)oc2ccc(Cl)cc21)c1ccccc1` as the molecule, how does the Ki read?
Its Ki is 0.001 µM.

Which Ki does the source give for `COc1cccc(C2CC(c3ccccc3)=NN2C(=O)Cn2c(=O)oc3ccc(Cl)cc32)c1` (stereo not drawn) here?
Its Ki is 0.985 µM.

For `COc1ccccc1C(/C=C/c1ccccc1Cl)=N/NC(=O)Cn1c(=O)oc2ccc(Cl)cc21`, which Ki is on record?
The Ki was 0.001 µM.

Which Ki does the source give for `NCCNC(=O)c1ccc(Cl)cn1` [LAZABEMIDE] here?
Its Ki is > 250 µM.

system: not listed separately; experiment: Permeability of compound in PBS/EtOH buffer (70:30) at 25 ug/ml incubated for 16 hrs by UV plate reader based PAMPA-BBB; settings: not given

For `COc1ccccc1/C=C/C(=N\NC(=O)Cn1c(=O)oc2ccc(Cl)cc21)c1ccccc1`, which Papp at 16 h, 25 ug/ml is on record?
The Papp at 16 h, 25 ug/ml was 14.6 ×10⁻⁶ cm/s.

For `COc1ccccc1C(/C=C/c1ccccc1Cl)=N/NC(=O)Cn1c(=O)oc2ccc(Cl)cc21`, which Papp at 16 h, 25 ug/ml is on record?
The Papp at 16 h, 25 ug/ml was 14 ×10⁻⁶ cm/s.

target: T1, Amine oxidase [flavin-containing] B; experiment: Reversible inhibition of human MAO-B assessed as residual enzyme activity at 4 fold IC50 incubated for 15 mins and measured 24 hrs post dialysis relative to control; settings: 24.25 h, time 1455 min; method in brief: as §2

For `COc1ccccc1/C=C/C(=N\NC(=O)Cn1c(=O)oc2ccc(Cl)cc21)c1ccccc1`, which Activity is on record?
The Activity was 97%.

For `COc1ccccc1C(/C=C/c1ccccc1Cl)=N/NC(=O)Cn1c(=O)oc2ccc(Cl)cc21`, which Activity is on record?
The Activity was 93.41%.

Which Activity does the source give for `NCCNC(=O)c1ccc(Cl)cn1` [LAZABEMIDE] here?
Its Activity is 99%.

target: T1, Amine oxidase [flavin-containing] B; experiment: Inhibition of recombinant human MAO-B expressed in baculovirus infected BTI insect cells using p-tyramine as substrate incubated for 30 mins by Amplex red reagent based fluorescence analysis; assay type: cell-based; settings: not given

With `COc1cccc(C2=NN(C(=O)Cn3c(=O)oc4ccc(C)cc43)C(c3ccccc3Cl)C2)c1` (stereo not drawn) as the molecule, how does the Ki read?
Its Ki is 24.3 µM.

Which Ki does the source give for `COc1ccc(C2=NN(C(=O)Cn3c(=O)oc4ccc(Cl)cc43)C(c3cccc(OC)c3OC)C2)cc1` (stereo not drawn) here?
Its Ki is 8000 µM.

With `COc1ccccc1C(/C=C/c1ccccc1)=N/NC(=O)Cn1c(=O)oc2ccc(C)cc21` as the molecule, how does the Ki read?
Its Ki is 54 µM.

For `Cc1ccc(C2CC(c3ccccc3)=NN2C(=O)Cn2c(=O)oc3ccc(C)cc32)cc1` (stereo not drawn), which Ki is on record?
Its Ki is 5.22 µM.

Which Ki does the source give for `COc1ccc(C2CC(c3ccccc3)=NN2C(=O)Cn2c(=O)oc3ccc(C)cc32)cc1OC` (stereo not drawn) here?
Its Ki is 41.3 µM.

With `COc1ccccc1/C=C/C(=N\NC(=O)Cn1c(=O)oc2ccc(Cl)cc21)c1ccccc1` as the molecule, how does the Ki read?
Its Ki is 2.75 µM.

Which Ki does the source give for `COc1cccc(C2CC(c3ccccc3)=NN2C(=O)Cn2c(=O)oc3ccc(Cl)cc32)c1` (stereo not drawn) here?
Its Ki is 1 µM.

For `COc1ccccc1C(/C=C/c1ccccc1Cl)=N/NC(=O)Cn1c(=O)oc2ccc(Cl)cc21`, which Ki is on record?
The Ki was 9.27 µM.

system: not listed separately; experiment: Cytotoxicity against human HepG2 cells assessed as cell viability at 7.5 uM incubated for 2 hrs by MTT assay relative to control; assay type: cell-based; settings: read-out: Activity; method in brief: as §1

With `COc1ccccc1/C=C/C(=N\NC(=O)Cn1c(=O)oc2ccc(Cl)cc21)c1ccccc1` as the molecule, how does the viability at 2 h, 7.5 µM read?
Its viability at 2 h, 7.5 µM is 91.3%.

Which viability at 2 h, 7.5 µM does the source give for `COc1ccccc1C(/C=C/c1ccccc1Cl)=N/NC(=O)Cn1c(=O)oc2ccc(Cl)cc21` here?
The viability at 2 h, 7.5 µM was 92.1%.

With `NCCNC(=O)c1ccc(Cl)cn1` [LAZABEMIDE] as the molecule, how does the viability at 2 h, 7.5 µM read?
The viability at 2 h, 7.5 µM was 92.4%.

target: T2, Amine oxidase [flavin-containing] A; experiment: Reversible inhibition of human MAO-A assessed as residual enzyme activity at 4 fold IC50 incubated for 15 mins and measured before dialysis by dialysis method relative to control; settings: not given; method in brief: as §2

With `COc1ccccc1/C=C/C(=N\NC(=O)Cn1c(=O)oc2ccc(Cl)cc21)c1ccccc1` as the molecule, how does the Activity read?
Its Activity is 19.55%.

With `COc1ccccc1C(/C=C/c1ccccc1Cl)=N/NC(=O)Cn1c(=O)oc2ccc(Cl)cc21` as the molecule, how does the Activity read?
The Activity was 21.91%.

For `NCCNC(=O)c1ccc(Cl)cn1` [LAZABEMIDE], which Activity is on record?
The Activity was 11%.

system: not listed separately; experiment: Cytotoxicity against human HepG2 cells assessed as cell viability at 30 uM incubated for 2 hrs by MTT assay relative to control; assay type: cell-based; settings: read-out: Activity; method in brief: as §1

With `COc1ccccc1/C=C/C(=N\NC(=O)Cn1c(=O)oc2ccc(Cl)cc21)c1ccccc1` as the molecule, how does the viability at 2 h, 30 µM read?
The viability at 2 h, 30 µM was 87.7%.

Which viability at 2 h, 30 µM does the source give for `COc1ccccc1C(/C=C/c1ccccc1Cl)=N/NC(=O)Cn1c(=O)oc2ccc(Cl)cc21` here?
Its viability at 2 h, 30 µM is 87.4%.

With `NCCNC(=O)c1ccc(Cl)cn1` [LAZABEMIDE] as the molecule, how does the viability at 2 h, 30 µM read?
The viability at 2 h, 30 µM was 85.6%.
